Type in all cases: functional
The species named for assay [1] is Rattus norvegicus. The assay can be described thus: Compound was tested for hypolipidemic activity in male rats, cholesterol was determined in serum. The essentials:
(§1)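 Male Wistar rats (200–230 g), eight per group, were dosed orally in PEG 400 at 8 a.m. for 4 days, plus a second dose at 4 p.m. on day 4. Rats were fasted 16 h and killed 16 h after the last dose. Sera from pairs of rats were pooled. LDL (up to 1.040 g/cm³) was separated by ultracentrifugation and the HDL infranatant taken. Cholesterol was measured enzymatically. Results are % versus vehicle control, mean ± SEM of four pools, Student's t test.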

For assay [2], the species on record is Rattus norvegicus. The assay can be described thus: Hypolipidemic activity was determined in male rats, and low-density lipoprotein level was determined. The gist of the method:
as §1

Assay [3] is filed under the species Rattus norvegicus. The assay can be described thus: Hypolipidemic activity was determined in male rats, and high-density lipoprotein level was determined. The essentials:
as §1

The next assay concerns Staphylococcus aureus. Nature of the assay: Antibacterial activity against Staphylococcus aureus 10B. The gist of the method:
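Agar dilution on DST agar with 2-fold drug dilutions. Inoculum of 10⁴ viable S. aureus 10B was taken from liquid-nitrogen stock, thawed 30 min and not subcultured. It was applied by multipoint replicator and incubated overnight at 37 °C. MIC is the lowest concentration inhibiting growth relative to control cultures.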

Values after ≈ are worked out from the molar mass of the structure shown.

This passage reports Activity and MIC results from ChEMBL document CHEMBL1125042, “Hypolipidemic activity of rifamycin derivatives” (J Med Chem, 1990).

As to `COc1c(C)c2c3c4c1C(=O)C(=C(N1CCN(Cc5c(C)cc(C)cc5C)CC1)C4=O)NC(=O)/C(C)=C\C=C\C(C)C(O)C(C)C(O)C(C)C(OC(C)=O)C(C)C(OC)/C=C/OC(C)(O2)C3=O` (centres undefined), the Activity in the assay filed under Rattus norvegicus [1] is -4%; in the assay listed under Rattus norvegicus [2] it was 1%; in the assay filed under Rattus norvegicus [3], -6%. In addition, the MIC (as a rule, the smallest concentration in the dilution series that meets the test's criterion for growth inhibition) against Staphylococcus aureus worked out at 1 µg/mL (≈ 1.08 µM).
